Test results as given in ChEMBL document CHEMBL3272012, “5-(Tetradecyloxy)-2-furancarboxylic acid and related hypolipidemic fatty acid-like alkyloxyarylcarboxylic acids” (J Med Chem, 1977).
One block for each compound: values may come before it.

Assays:
Rattus norvegicus [1] = assay: Hypolipidemic activity in Wistar rat assessed as reduction in plasma triglyceride level at 472 umol/kg/day administered through diet for 4 days; assay type: functional; conditions: 96 h
Rattus norvegicus [2] = assay: Hypolipidemic activity in Wistar rat assessed as reduction in plasma cholesterol level at 472 umol/kg/day administered through diet for 4 days; assay type: functional; conditions: 96 h
Summary of the method: (§1)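 Young male Wistar rats, 170-190 g initial weight, groups of six, given compound mixed thoroughly into Purina Lab Chow ad libitum for 4 or 10 days as stated. Daily dose calculated from food consumption and body weight. Bled by cardiac puncture at end of treatment; plasma cholesterol measured by automated procedure. Expressed as percent reduction versus simultaneous untreated control group; Student's t test.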

Rattus norvegicus [3] = assay: Increase in liver weight in Wistar rat at 472 umol/kg/day administered through diet for 4 days; assay type: ADME, organism-based; conditions: in vivo, po, 96 h
Rattus norvegicus [4] = assay: Increase in cholesterol level in Wistar rat liver at 472 umol/kg/day administered through diet for 4 days; assay type: ADME, organism-based; conditions: in vivo, po, 96 h
Rattus norvegicus [5] = assay: Hypolipidemic activity in Wistar rat assessed as reduction in plasma triglyceride level at 509 umol/kg/day administered through diet for 4 days; assay type: functional; conditions: 96 h
Rattus norvegicus [6] = assay: Hypolipidemic activity in Wistar rat assessed as reduction in plasma cholesterol level at 509 umol/kg/day administered through diet for 4 days; assay type: functional; conditions: 96 h; summary of the method: as §1
Rattus norvegicus [7] = assay: Increase in cholesterol level in Wistar rat liver at 509 umol/kg/day administered through diet for 4 days; assay type: ADME, organism-based; conditions: in vivo, po, 96 h
Rattus norvegicus [8] = assay: Increase in liver weight in Wistar rat at 509 umol/kg/day administered through diet for 4 days; assay type: ADME, organism-based; conditions: in vivo, po, 96 h
Rattus norvegicus [9] = assay: Hypolipidemic activity in Wistar rat assessed as reduction in plasma triglyceride level at 385 umol/kg/day administered through diet for 4 days; assay type: functional; conditions: 96 h
Summary of the method: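 Young male Wistar rats (170-190 g initial weight), groups of six, fed test compound mixed into Purina Lab Chow ad libitum; daily dose calculated from food consumption and body weight. Bled by cardiac puncture at end of treatment; plasma triglycerides measured by automated procedure. Results given as percent reduction versus a simultaneous untreated control group, with significance by Student's t test.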

Rattus norvegicus [10] = assay: Hypolipidemic activity in Wistar rat assessed as reduction in plasma cholesterol level at 385 umol/kg/day administered through diet for 4 days; assay type: functional; conditions: 96 h
Summary of the method: (§2)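 Young male Wistar rats, 170-190 g at start, in groups of six, given compound mixed into Purina Lab Chow ad libitum for 4 or 10 days as stated. Daily dose was calculated from food consumption and body weight. Plasma was taken by cardiac puncture at the end and cholesterol measured by automated procedure. Results are % reduction versus a concurrent untreated control group, with Student's t test.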

Rattus norvegicus [11] = assay: Increase in cholesterol level in Wistar rat liver at 385 umol/kg/day administered through diet for 4 days; assay type: ADME, organism-based; conditions: in vivo, po, 96 h
Rattus norvegicus [12] = assay: Increase in liver weight in Wistar rat at 385 umol/kg/day administered through diet for 4 days; assay type: ADME, organism-based; conditions: in vivo, po, 96 h
Rattus norvegicus [13] = assay: Hypolipidemic activity in Wistar rat assessed as reduction in plasma triglyceride level at 499 umol/kg/day administered through diet for 4 days; assay type: functional; conditions: 96 h
Summary of the method: (§3)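 Young male Wistar rats (initial weight 170-190 g), groups of six, fed compound mixed into Purina Lab Chow ad libitum for 4 or 10 days; daily dose calculated from food consumption and body weight. Bled by cardiac puncture; plasma cholesterol and triglycerides by automated procedures; percent reduction versus simultaneous untreated controls, Student's t test.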

Rattus norvegicus [14] = assay: Hypolipidemic activity in Wistar rat assessed as reduction in plasma cholesterol level at 499 umol/kg/day administered through diet for 4 days; assay type: functional; conditions: 96 h; summary of the method: as §1
Rattus norvegicus [15] = assay: Increase in liver weight in Wistar rat at 499 umol/kg/day administered through diet for 4 days; assay type: ADME, organism-based; conditions: in vivo, po, 96 h
Summary of the method: (§4)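 Male Wistar rats (170-190 g initial), groups of six, dosed via diet ad libitum for 4 or 10 days, daily dose from food consumption. Liver wet weight measured, expressed as g/100 g final body weight, compared with untreated controls run simultaneously.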

Rattus norvegicus [16] = assay: Increase in cholesterol level in Wistar rat liver at 499 umol/kg/day administered through diet for 4 days; assay type: ADME, organism-based; conditions: in vivo, po, 96 h
Rattus norvegicus [17] = assay: Hypolipidemic activity in Wistar rat assessed as reduction in plasma triglyceride level at 179 umol/kg/day administered through diet for 10 days; assay type: functional; conditions: 240 h; summary of the method: as §3
Rattus norvegicus [18] = assay: Hypolipidemic activity in Wistar rat assessed as reduction in plasma triglyceride level at 1498 umol/kg/day administered through diet for 10 days; assay type: functional; conditions: 240 h
Summary of the method: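 Young male Wistar rats, 170-190 g initial weight, six per group, fed drug mixed thoroughly into Purina Lab Chow ad libitum for the stated days; daily dose calculated from food consumption and body weight. Bled by cardiac puncture at end; plasma cholesterol and triglycerides by automated procedures, expressed as percent reduction versus simultaneous untreated controls; Student's t test.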

Rattus norvegicus [19] = assay: Hypolipidemic activity in Wistar rat assessed as reduction in plasma triglyceride level at 558 umol/kg/day administered through diet for 10 days; assay type: functional; conditions: 240 h; summary of the method: as §3
Rattus norvegicus [20] = assay: Hypolipidemic activity in Wistar rat assessed as reduction in plasma cholesterol level at 179 umol/kg/day administered through diet for 10 days; assay type: functional; conditions: 240 h; summary of the method: as §2
Rattus norvegicus [21] = assay: Hypolipidemic activity in Wistar rat assessed as reduction in plasma cholesterol level at 1498 umol/kg/day administered through diet for 10 days; assay type: functional; conditions: 240 h; summary of the method: as §2
Rattus norvegicus [22] = assay: Hypolipidemic activity in Wistar rat assessed as reduction in plasma cholesterol level at 558 umol/kg/day administered through diet for 10 days; assay type: functional; conditions: 240 h; summary of the method: as §3
Rattus norvegicus [23] = assay: Increase in cholesterol level in Wistar rat liver at 1498 umol/kg/day administered through diet for 10 days; assay type: ADME, organism-based; conditions: in vivo, po, 240 h
Rattus norvegicus [24] = assay: Increase in cholesterol level in Wistar rat liver at 558 umol/kg/day administered through diet for 10 days; assay type: ADME, organism-based; conditions: in vivo, po, 240 h
Summary of the method: (§5)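 Male Wistar rats (170-190 g), six per group, given compound by admixture to lab chow ad libitum for 4 or 10 days, dose derived from food intake. Liver cholesterol determined by automated procedure, expressed as mg/g wet tissue, compared with an untreated control group by Student's t test.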

Rattus norvegicus [25] = assay: Increase in cholesterol level in Wistar rat liver at 179 umol/kg/day administered through diet for 10 days; assay type: ADME, organism-based; conditions: in vivo, po, 240 h; summary of the method: as §5
Rattus norvegicus [26] = assay: Increase in liver weight in Wistar rat at 1498 umol/kg/day administered through diet for 10 days; assay type: ADME, organism-based; conditions: in vivo, po, 240 h
Rattus norvegicus [27] = assay: Increase in liver weight in Wistar rat at 558 umol/kg/day administered through diet for 10 days; assay type: ADME, organism-based; conditions: in vivo, po, 240 h; summary of the method: as §4
Rattus norvegicus [28] = assay: Hypolipidemic activity in Wistar rat assessed as reduction in plasma triglyceride level at 406 umol/kg/day administered through diet for 4 days; assay type: functional; conditions: 96 h
Rattus norvegicus [29] = assay: Hypolipidemic activity in Wistar rat assessed as reduction in plasma cholesterol level at 406 umol/kg/day administered through diet for 4 days; assay type: functional; conditions: 96 h; summary of the method: as §2
Rattus norvegicus [30] = assay: Increase in liver weight in Wistar rat at 406 umol/kg/day administered through diet for 4 days; assay type: ADME, organism-based; conditions: in vivo, po, 96 h
Rattus norvegicus [31] = assay: Increase in cholesterol level in Wistar rat liver at 406 umol/kg/day administered through diet for 4 days; assay type: ADME, organism-based; conditions: in vivo, po, 96 h
Rattus norvegicus [32] = assay: Hypolipidemic activity in Wistar rat assessed as reduction in plasma triglyceride level at 591 umol/kg/day administered through diet for 4 days; assay type: functional; conditions: 96 h
Rattus norvegicus [33] = assay: Hypolipidemic activity in Wistar rat assessed as reduction in plasma cholesterol level at 591 umol/kg/day administered through diet for 4 days; assay type: functional; conditions: 96 h; summary of the method: as §3
Rattus norvegicus [34] = assay: Increase in cholesterol level in Wistar rat liver at 591 umol/kg/day administered through diet for 4 days; assay type: ADME, organism-based; conditions: in vivo, po, 96 h
Rattus norvegicus [35] = assay: Increase in liver weight in Wistar rat at 591 umol/kg/day administered through diet for 4 days; assay type: ADME, organism-based; conditions: in vivo, po, 96 h
Rattus norvegicus [36] = assay: Hypolipidemic activity in Wistar rat assessed as reduction in plasma triglyceride level at 571 umol/kg/day administered through diet for 10 days; assay type: functional; conditions: 240 h
Rattus norvegicus [37] = assay: Hypolipidemic activity in Wistar rat assessed as reduction in plasma cholesterol level at 571 umol/kg/day administered through diet for 10 days; assay type: functional; conditions: 240 h; summary of the method: as §3
Rattus norvegicus [38] = assay: Increase in cholesterol level in Wistar rat liver at 571 umol/kg/day administered through diet for 10 days; assay type: ADME, organism-based; conditions: in vivo, po, 240 h
Rattus norvegicus [39] = assay: Increase in liver weight in Wistar rat at 571 umol/kg/day administered through diet for 10 days; assay type: ADME, organism-based; conditions: in vivo, po, 240 h
Rattus norvegicus [40] = assay: Hypolipidemic activity in Wistar rat assessed as reduction in plasma triglyceride level at 538 umol/kg/day administered through diet for 10 days; assay type: functional; conditions: 240 h
Rattus norvegicus [41] = assay: Hypolipidemic activity in Wistar rat assessed as reduction in plasma cholesterol level at 538 umol/kg/day administered through diet for 10 days; assay type: functional; conditions: 240 h; summary of the method: as §1
Rattus norvegicus [42] = assay: Increase in cholesterol level in Wistar rat liver at 538 umol/kg/day administered through diet for 10 days; assay type: ADME, organism-based; conditions: in vivo, po, 240 h
Rattus norvegicus [43] = assay: Increase in liver weight in Wistar rat at 538 umol/kg/day administered through diet for 10 days; assay type: ADME, organism-based; conditions: in vivo, po, 240 h

Compound: CCCCCCCCCCCCCCOc1ccc(CC(=O)OC)cc1
inhibition in vivo at 472 µmol/kg (Rattus norvegicus [1]): 23%
inhibition in vivo at 472 µmol/kg (Rattus norvegicus [2]): 0%
Activity (Rattus norvegicus [3]): 8%
Activity (Rattus norvegicus [4]): 0%

Compound: CCCCCCCCCCCCCCOc1ccc(C)cc1
inhibition in vivo at 509 µmol/kg (Rattus norvegicus [5]): 30%
inhibition in vivo at 509 µmol/kg (Rattus norvegicus [6]): 0%
Activity (Rattus norvegicus [7]): 0%
Activity (Rattus norvegicus [8]): 10%

Compound: CCCCCCCCCCCCCCOc1ccc(COC(=O)OCC)cc1
inhibition in vivo at 385 µmol/kg (Rattus norvegicus [9]): 70%
inhibition in vivo at 385 µmol/kg (Rattus norvegicus [10]): 38%
Activity (Rattus norvegicus [11]): 12%
Activity (Rattus norvegicus [12]): 11%

Compound: CCCCCCCCCCCCCCOc1ccc(C=O)cc1
inhibition in vivo at 499 µmol/kg (Rattus norvegicus [13]): 68%
inhibition in vivo at 499 µmol/kg (Rattus norvegicus [14]): 25%
Activity (Rattus norvegicus [15]): 18%
Activity (Rattus norvegicus [16]): 12%

Compound: CCCCCCCCCCCCCCOc1ccc(COC(C)=O)cc1
inhibition in vivo at 406 µmol/kg (Rattus norvegicus [28]): 62%
inhibition in vivo at 406 µmol/kg (Rattus norvegicus [29]): 22%
Activity (Rattus norvegicus [30]): 17%
Activity (Rattus norvegicus [31]): 11%

Compound: CCCCCCCCCCCCCc1ccc(C(=O)O)cc1
inhibition in vivo at 571 µmol/kg (Rattus norvegicus [36]): 77%
inhibition in vivo at 571 µmol/kg (Rattus norvegicus [37]): 54%
Activity (Rattus norvegicus [38]): 61%
Activity (Rattus norvegicus [39]): 25%

Second part, led by results:

Activity (Rattus norvegicus [23]): 323%
Activity (Rattus norvegicus [24]): 215%
Activity (Rattus norvegicus [25]): 79%
Activity (Rattus norvegicus [26]): 38%
Activity (Rattus norvegicus [27]): 29%
Compound: CCCCCCCCCCCCc1ccc(C(=O)O)cc1
inhibition in vivo at 179 µmol/kg (Rattus norvegicus [17]): 62%
inhibition in vivo at 1498 µmol/kg (Rattus norvegicus [18]): 74%
inhibition in vivo at 558 µmol/kg (Rattus norvegicus [19]): 78%
inhibition in vivo at 179 µmol/kg (Rattus norvegicus [20]): 34%
inhibition in vivo at 1498 µmol/kg (Rattus norvegicus [21]): 55%
inhibition in vivo at 558 µmol/kg (Rattus norvegicus [22]): 48%

Activity (Rattus norvegicus [34]): 12%
Activity (Rattus norvegicus [35]): 0%
Compound: CCCCCCCCOc1ccc(C(=O)O)cc1
inhibition in vivo at 591 µmol/kg (Rattus norvegicus [32]): 35%
inhibition in vivo at 591 µmol/kg (Rattus norvegicus [33]): 8%

Activity (Rattus norvegicus [42]): 11%
Activity (Rattus norvegicus [43]): 11%
Compound: CCCCCCCCc1ccc(C(=O)O)cc1
inhibition in vivo at 538 µmol/kg (Rattus norvegicus [40]): 21%
inhibition in vivo at 538 µmol/kg (Rattus norvegicus [41]): 6%
